Measurements from ChEMBL document CHEMBL1153511, “Synthesis and biological evaluation of sphingosine kinase substrates as sphingosine-1-phosphate receptor prodrugs” (2009).
The source made the active and inactive calls. No cut-off for these calls is given here.

Key:
[1] = biological target: Sphingosine 1-phosphate receptor 1 (Homo sapiens) (UniProt P21453); assay: Ratio of agonistic Emax for S1P to compound for human S1P1 receptor by [35S]GTPgammaS binding assay; type: functional
Procedure, shortened: (§1)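 The chemically phosphorylated compounds were tested as agonists at each individual S1P receptor. Agonist-stimulated binding of GTP[γ-35S] to membranes was measured. EC50 and Emax were normalized to those of S1P run in the same assay.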

[2] = biological target: Sphingosine 1-phosphate receptor 5 (Homo sapiens) (UniProt Q9H228); assay: Ratio of agonistic Emax for S1P to compound for human S1P5 receptor by [35S]GTPgammaS binding assay; type: functional; procedure, shortened: as §1
Mus musculus = assay: Induction of S1P1-mediated lymphopenia in mouse assessed as lymphocyte depletion at 10 mg/kg, ip after 20 hrs; type: functional; conditions: route intraperitoneal
Procedure, shortened: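 Mice received a single ip injection. Lymphocyte depletion from peripheral blood was assessed 20 h after dosing.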

[3] = biological target: Sphingosine 1-phosphate receptor 1 (Homo sapiens) (UniProt P21453); assay: Ratio of agonistic EC50 for S1P to compound for human S1P1 receptor by [35S]GTPgammaS binding assay; type: functional; procedure, shortened: as §1
[4] = biological target: Sphingosine 1-phosphate receptor 3 (Homo sapiens) (UniProt Q99500); assay: Ratio of agonistic Emax for S1P to compound for human S1P3 receptor by [35S]GTPgammaS binding assay; type: functional; procedure, shortened: as §1
[5] = biological target: Sphingosine 1-phosphate receptor 2 (Homo sapiens) (UniProt O95136); assay: Ratio of agonistic EC50 for S1P to compound for human S1P2 receptor by [35S]GTPgammaS binding assay; type: functional; procedure, shortened: as §1
[6] = biological target: Sphingosine 1-phosphate receptor 2 (Homo sapiens) (UniProt O95136); assay: Ratio of agonistic Emax for S1P to compound for human S1P2 receptor by [35S]GTPgammaS binding assay; type: functional; procedure, shortened: as §1
[7] = biological target: Sphingosine 1-phosphate receptor 5 (Homo sapiens) (UniProt Q9H228); assay: Ratio of agonistic EC50 for S1P to compound for human S1P5 receptor by [35S]GTPgammaS binding assay; type: functional; procedure, shortened: as §1
[8] = biological target: T1, Sphingosine 1-phosphate receptor 4 (Homo sapiens) (UniProt O95977); assay: Ratio of agonistic Emax for S1P to compound for human S1P4 receptor by [35S]GTPgammaS binding assay; type: functional; procedure, shortened: as §1
T1 sequence (whole entry): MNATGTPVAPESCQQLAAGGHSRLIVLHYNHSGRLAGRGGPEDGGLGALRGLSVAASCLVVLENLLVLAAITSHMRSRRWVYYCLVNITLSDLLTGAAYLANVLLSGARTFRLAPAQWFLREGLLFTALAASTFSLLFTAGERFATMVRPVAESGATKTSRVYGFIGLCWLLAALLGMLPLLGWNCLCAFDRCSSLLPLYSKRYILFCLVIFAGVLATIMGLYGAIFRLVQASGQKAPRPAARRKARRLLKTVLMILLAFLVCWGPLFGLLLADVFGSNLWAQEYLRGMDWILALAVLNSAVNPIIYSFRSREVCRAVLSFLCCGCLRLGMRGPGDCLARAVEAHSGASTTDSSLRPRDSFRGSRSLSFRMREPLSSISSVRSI

[9] = biological target: Sphingosine 1-phosphate receptor 3 (Homo sapiens) (UniProt Q99500); assay: Ratio of agonistic EC50 for S1P to compound for human S1P3 receptor by [35S]GTPgammaS binding assay; type: functional; procedure, shortened: as §1
[10] = biological target: T1, Sphingosine 1-phosphate receptor 4 (Homo sapiens); assay: Ratio of agonistic EC50 for S1P to compound for human S1P4 receptor by [35S]GTPgammaS binding assay; type: functional; procedure, shortened: as §1
[11] = biological target: T2, Sphingosine kinase 2 (Homo sapiens) (UniProt Q9NRA0); assay: Activity at human SPHK2 at 15 uM
T2 sequence (whole entry): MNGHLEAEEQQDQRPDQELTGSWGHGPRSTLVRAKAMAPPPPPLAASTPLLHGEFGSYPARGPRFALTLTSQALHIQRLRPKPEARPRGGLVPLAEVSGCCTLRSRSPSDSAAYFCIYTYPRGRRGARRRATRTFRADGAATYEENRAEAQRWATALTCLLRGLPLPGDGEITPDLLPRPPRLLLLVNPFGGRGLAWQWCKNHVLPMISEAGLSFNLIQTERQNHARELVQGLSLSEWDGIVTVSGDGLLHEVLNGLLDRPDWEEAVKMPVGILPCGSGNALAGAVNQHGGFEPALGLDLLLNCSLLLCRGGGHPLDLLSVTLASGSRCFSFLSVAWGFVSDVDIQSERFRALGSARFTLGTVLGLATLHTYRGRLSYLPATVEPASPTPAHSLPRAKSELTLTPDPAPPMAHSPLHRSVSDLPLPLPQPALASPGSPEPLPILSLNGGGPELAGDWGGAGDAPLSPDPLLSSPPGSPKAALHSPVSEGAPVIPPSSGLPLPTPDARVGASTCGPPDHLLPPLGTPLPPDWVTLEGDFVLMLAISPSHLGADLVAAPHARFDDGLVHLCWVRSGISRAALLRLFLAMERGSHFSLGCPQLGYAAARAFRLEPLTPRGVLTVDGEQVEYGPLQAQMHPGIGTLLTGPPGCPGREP

[12] = biological target: Sphingosine kinase 1 (Homo sapiens) (UniProt Q9NYA1); assay: Activity at human SPHK1 at 100 uM
[13] = biological target: T2, Sphingosine kinase 2 (Homo sapiens); assay: Activity at human SPHK2 at 100 uM

Sequence of Sphingosine 1-phosphate receptor 3 (Homo sapiens) (Q99500 whole entry): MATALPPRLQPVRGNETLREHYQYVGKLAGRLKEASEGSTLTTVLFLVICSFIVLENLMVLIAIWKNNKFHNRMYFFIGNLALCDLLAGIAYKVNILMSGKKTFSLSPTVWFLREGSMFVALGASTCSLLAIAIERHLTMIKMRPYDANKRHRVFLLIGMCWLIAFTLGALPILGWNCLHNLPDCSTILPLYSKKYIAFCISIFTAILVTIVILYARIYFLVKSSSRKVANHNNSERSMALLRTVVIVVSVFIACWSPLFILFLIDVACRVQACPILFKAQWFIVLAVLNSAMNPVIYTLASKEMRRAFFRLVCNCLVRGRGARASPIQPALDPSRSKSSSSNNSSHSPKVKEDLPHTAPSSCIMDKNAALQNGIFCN
Sequence of Sphingosine 1-phosphate receptor 2 (Homo sapiens) (O95136 whole entry): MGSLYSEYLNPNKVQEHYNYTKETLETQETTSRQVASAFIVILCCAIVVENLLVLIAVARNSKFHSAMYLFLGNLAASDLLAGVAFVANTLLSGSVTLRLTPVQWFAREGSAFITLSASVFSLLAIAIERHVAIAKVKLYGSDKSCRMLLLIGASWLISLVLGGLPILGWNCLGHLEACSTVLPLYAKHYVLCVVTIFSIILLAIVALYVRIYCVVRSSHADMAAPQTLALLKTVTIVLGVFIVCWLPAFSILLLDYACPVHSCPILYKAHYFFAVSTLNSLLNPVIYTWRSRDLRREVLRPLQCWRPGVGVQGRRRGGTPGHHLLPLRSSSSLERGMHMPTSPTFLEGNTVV
Sequence of Sphingosine 1-phosphate receptor 5 (Homo sapiens) (Q9H228 whole entry): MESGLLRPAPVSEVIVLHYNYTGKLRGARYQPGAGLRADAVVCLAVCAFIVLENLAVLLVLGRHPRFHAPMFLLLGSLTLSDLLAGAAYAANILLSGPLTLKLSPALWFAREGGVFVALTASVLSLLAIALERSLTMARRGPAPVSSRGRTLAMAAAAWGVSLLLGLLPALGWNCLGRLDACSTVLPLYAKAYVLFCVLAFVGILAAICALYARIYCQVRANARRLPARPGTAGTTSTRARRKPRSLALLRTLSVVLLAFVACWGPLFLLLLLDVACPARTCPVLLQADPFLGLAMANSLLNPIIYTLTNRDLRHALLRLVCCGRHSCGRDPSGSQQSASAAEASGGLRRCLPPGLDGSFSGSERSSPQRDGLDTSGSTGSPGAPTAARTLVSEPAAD
Sequence of Sphingosine 1-phosphate receptor 1 (Homo sapiens) (P21453 whole entry): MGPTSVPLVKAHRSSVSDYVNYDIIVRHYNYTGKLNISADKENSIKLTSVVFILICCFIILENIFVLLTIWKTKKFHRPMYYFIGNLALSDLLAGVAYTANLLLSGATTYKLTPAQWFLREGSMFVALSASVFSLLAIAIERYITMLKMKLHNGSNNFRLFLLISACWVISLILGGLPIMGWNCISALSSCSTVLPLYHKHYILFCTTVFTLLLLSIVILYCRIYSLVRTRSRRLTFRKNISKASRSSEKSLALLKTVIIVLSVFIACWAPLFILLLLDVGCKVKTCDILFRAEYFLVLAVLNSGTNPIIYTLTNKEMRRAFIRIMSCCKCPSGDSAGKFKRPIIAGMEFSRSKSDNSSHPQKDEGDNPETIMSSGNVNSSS
Sequence of Sphingosine kinase 1 (Homo sapiens) (Q9NYA1 whole entry): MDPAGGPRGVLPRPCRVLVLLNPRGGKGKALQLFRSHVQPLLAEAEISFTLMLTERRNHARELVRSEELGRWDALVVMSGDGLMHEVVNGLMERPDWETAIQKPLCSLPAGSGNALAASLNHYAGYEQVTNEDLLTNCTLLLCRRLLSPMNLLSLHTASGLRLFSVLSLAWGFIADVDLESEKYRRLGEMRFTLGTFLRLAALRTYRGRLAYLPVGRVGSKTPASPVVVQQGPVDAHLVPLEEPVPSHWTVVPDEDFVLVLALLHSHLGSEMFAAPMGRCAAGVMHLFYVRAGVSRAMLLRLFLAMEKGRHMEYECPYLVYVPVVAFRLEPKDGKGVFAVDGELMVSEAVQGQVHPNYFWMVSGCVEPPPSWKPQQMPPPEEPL

Row | SMILES | Ratio [1] | Ratio [2] | Ratio EC50 [3] | Ratio [4] | Ratio EC50 [5] | Ratio [6] | Ratio EC50 [7] | Ratio [8] | Ratio EC50 [9] | Ratio EC50 [10] | Activity [11] | Activity [12] | Activity [13] | Activity (Mus musculus)
1 | CCCCCCCCc1ccc(-c2cnc([C@@](C)(N)COP(=O)(O)O)[nH]2)cc1.O=C(O)C(F)(F)F.O=C(O)C(F)(F)F | 0.87 | 0.83 | 1.09 | 0.65 | inactive | 0 | 3.62 | 0.93 | 50.8 | 0.59 | – | – | – | 75%
2 | CCCCCCCCc1ccc(-c2nc(C(C)(N)COP(=O)(O)O)no2)cc1 (centres undefined) | 1 | 1 | 2.5 | – | – | 0 | 21.6 | – | – | – | – | – | – | –
3 | CCCCCCCCc1ccc(-c2coc(C(C)(N)COP(=O)(O)O)n2)cc1 (centres undefined) | 0.8 | 0.6 | 4.28 | 1 | – | 0 | 24.1 | – | 52.5 | – | – | – | – | –
4 | CCCCCCCCc1ccc(-c2cnc([C@](C)(N)COP(=O)(O)O)[nH]2)cc1.O=C(O)C(F)(F)F.O=C(O)C(F)(F)F | 0.92 | 0.83 | 8.09 | 0.61 | inactive | 0 | 16.1 | 1.19 | 1000 | 4.13 | – | – | – | 75%

The next lines start with results.

Row | Ratio [1] | Ratio [2] | Ratio EC50 [3] | Ratio [4] | Ratio EC50 [5] | Ratio [6] | Ratio EC50 [7] | Ratio [8] | Ratio EC50 [9] | Ratio EC50 [10] | Activity [11] | Activity [12] | Activity [13] | SMILES | Activity (Mus musculus)
5 | – | – | – | – | – | – | – | – | – | – | 20% | – | – | CCCCCCCCc1ccc(-c2cnc([C@@](C)(N)CO)[nH]2)cc1 | 75%
6 | – | – | – | – | – | – | – | – | – | – | – | Active | – | CCCCCCCCc1ccc(-c2nc(C(C)(N)CO)no2)cc1 (centres undefined) | –
7 | 0.89 | 0.73 | 24.4 | 0.51 | inactive | 0 | 4.35 | 0.81 | 23 | 0.52 | – | – | – | CCCCCCCCc1ccc(-c2noc(C(C)(N)COP(=O)(O)O)n2)cc1 (racemic) | –
8 | – | – | – | – | – | – | – | – | – | – | – | – | inactive | CCCCCCCCc1ccc(-c2cnc([C@](C)(N)CO)[nH]2)cc1 | 75%
